This is an account of results in ChEMBL document CHEMBL4376857, “Discovery of Selective Inhibitors of Endoplasmic Reticulum Aminopeptidase 1” (J Med Chem, 2020).

As a reminder, the IC50 is the point on the concentration scale where inhibition reaches its midpoint. The term Ki denotes a dissociation constant, usually derived from enzyme kinetics or from competition with a known ligand. What is called AC50 is the midpoint of the concentration-response curve, whichever way the signal moves.

The target in data set [1] is T1, Leucyl-cystinyl aminopeptidase (Mus musculus, UniProt Q8C129).
T1 sequence (Q8C129 whole entry): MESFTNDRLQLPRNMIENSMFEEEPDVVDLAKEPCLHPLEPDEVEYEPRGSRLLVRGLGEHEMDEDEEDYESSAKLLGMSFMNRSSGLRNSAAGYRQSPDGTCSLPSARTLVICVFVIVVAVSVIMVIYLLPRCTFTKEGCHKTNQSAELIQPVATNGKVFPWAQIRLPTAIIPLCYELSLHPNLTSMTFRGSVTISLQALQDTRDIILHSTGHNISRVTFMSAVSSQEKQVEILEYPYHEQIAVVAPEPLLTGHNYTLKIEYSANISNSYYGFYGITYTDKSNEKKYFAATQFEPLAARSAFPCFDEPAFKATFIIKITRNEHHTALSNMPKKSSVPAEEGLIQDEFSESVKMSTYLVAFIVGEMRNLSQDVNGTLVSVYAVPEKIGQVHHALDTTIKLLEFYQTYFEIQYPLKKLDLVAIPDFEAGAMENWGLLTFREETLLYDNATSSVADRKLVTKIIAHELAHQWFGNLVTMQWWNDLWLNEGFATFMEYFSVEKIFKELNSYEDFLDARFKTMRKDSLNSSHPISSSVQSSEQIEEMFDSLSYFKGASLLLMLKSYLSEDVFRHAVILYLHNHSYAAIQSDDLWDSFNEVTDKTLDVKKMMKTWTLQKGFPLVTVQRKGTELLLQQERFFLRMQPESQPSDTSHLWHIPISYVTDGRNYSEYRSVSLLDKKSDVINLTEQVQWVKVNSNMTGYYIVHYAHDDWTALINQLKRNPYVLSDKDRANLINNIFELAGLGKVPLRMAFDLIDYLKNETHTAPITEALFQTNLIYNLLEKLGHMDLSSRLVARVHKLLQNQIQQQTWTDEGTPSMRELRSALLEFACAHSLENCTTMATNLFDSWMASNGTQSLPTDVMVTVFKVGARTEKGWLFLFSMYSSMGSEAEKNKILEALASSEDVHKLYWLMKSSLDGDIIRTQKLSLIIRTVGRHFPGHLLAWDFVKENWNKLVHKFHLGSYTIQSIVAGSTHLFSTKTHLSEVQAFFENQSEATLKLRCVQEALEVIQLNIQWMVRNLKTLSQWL
The data set can be described thus: Inhibition of recombinant mouse C-terminal His6-tagged IRAP expressed in baculovirus infected BTA-TN-5B1-4 insect cells using L-AMC as substrate measured after 1 hr by fluorescence assay.

Data set [2] deals with T2, Antigen peptide transporter 1/2 (Homo sapiens) (UniProt Q03518+Q03519). The data set can be described thus: Inhibition of TAP1/2 in human HeLa cells stably expressing H-2 Kb infected with vaccinia virus containing Ub-SIINFEKL epitope assessed as suppression of Ub-SIINFEKL binding to MHC1 H-2 Kb at cell surface by measuring reduction in 25D1 staining at 50 uM measured after 16 to 24 hrs by flow cytometric method. The format is cell-based. (In general: Flow cytometry measures light scatter and fluorescence of single cells or particles in a stream.)

Data set [3] concerns the target T2, Antigen peptide transporter 1/2 (Homo sapiens). The data set can be described thus: Inhibition of TAP1/2 in human HeLa cells stably expressing H-2 Kb infected with vaccinia virus containing Ub-SIINFEKL epitope assessed as suppression of Ub-SIINFEKL binding to MHC1 H-2 Kb at cell surface by measuring reduction in 25D1 staining measured after 16 to 24 hrs by flow cytometric method. The format is cell-based.

For data set [4], the target named is T3, Endoplasmic reticulum aminopeptidase 1 (Homo sapiens, UniProt Q9NZ08). Kind of data set: Inhibition of recombinant human C-terminal His6-tagged ERAP1 expressed in baculovirus infected BTA-TN-5B1-4 insect cells using L-AMC as substrate measured after 1 hr by fluorescence assay.
T3 sequence (Q9NZ08 whole entry): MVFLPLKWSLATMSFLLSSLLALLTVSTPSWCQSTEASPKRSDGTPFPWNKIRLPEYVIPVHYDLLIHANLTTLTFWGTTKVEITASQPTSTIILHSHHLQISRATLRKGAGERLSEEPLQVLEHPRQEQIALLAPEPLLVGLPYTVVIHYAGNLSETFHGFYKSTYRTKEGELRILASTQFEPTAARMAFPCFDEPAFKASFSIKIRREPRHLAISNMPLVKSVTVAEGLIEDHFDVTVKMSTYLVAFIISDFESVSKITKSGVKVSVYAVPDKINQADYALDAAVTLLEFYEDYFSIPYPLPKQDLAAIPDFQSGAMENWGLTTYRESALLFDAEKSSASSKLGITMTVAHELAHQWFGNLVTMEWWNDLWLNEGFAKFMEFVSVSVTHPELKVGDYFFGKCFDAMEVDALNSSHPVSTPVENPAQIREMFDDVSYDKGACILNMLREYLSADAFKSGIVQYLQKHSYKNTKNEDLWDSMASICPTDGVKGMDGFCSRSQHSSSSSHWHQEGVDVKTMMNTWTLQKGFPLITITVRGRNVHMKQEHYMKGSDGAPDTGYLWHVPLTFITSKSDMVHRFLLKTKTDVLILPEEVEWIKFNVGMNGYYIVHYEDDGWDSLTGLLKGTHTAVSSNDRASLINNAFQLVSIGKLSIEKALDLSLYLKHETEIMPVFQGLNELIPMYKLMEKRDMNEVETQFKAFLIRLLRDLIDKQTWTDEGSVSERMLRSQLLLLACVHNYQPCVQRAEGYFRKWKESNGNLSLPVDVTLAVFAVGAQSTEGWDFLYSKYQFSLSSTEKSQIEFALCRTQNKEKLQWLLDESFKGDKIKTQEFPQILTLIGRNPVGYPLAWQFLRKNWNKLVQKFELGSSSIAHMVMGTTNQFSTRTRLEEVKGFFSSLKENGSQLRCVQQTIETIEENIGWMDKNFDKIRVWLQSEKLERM
Data set [5] concerns the target T3, Endoplasmic reticulum aminopeptidase 1. Kind of data set: Competitive inhibition of recombinant human C-terminal His6-tagged ERAP1 expressed in baculovirus infected BTA-TN-5B1-4 insect cells using varying levels of L-pNA as substrate incubated for 1 hr and measured for 5 to 10 mins by […] Michaelis-Menten equation analysis.
The target is the same in data set [6]. Kind of data set: Activation of recombinant human C-terminal His6-tagged ERAP1 expressed in baculovirus infected BTA-TN-5B1-4 insect cells using L-AMC as substrate measured after 1 hr by fluorescence assay.
Data set [7] shares this target. Kind of data set: Activation of recombinant human C-terminal His6-tagged ERAP1 expressed in baculovirus infected BTA-TN-5B1-4 insect cells at 10.7 uM using L-AMC as substrate measured after 1 hr by fluorescence assay relative to control.
Data set [8] shares this target. The data set can be described thus: Inhibition of recombinant human C-terminal His6-tagged ERAP1 expressed in baculovirus infected BTA-TN-5B1-4 insect cells using WRCYEKMALK as substrate measured after 10 mins by LC-MS analysis.
Data set [9] has the same target. The data set can be described thus: Activation of recombinant human C-terminal His6-tagged ERAP1 expressed in baculovirus infected BTA-TN-5B1-4 insect cells assessed as increase in Vmax/[…] ratio using varying levels of L-pNA as substrate incubated for 1 hr and measured for 5 to 10 mins by […] Michaelis-Menten equation analysis relative to control. An outline of the steps:
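ERAP1 initial rates measured under steady-state conditions with the chromogenic substrate leucine p-nitroanilide (L-pNA), allowing a wide substrate range, across several compound concentrations. Rate-versus-substrate curves were fit to an allosteric Michaelis-Menten equation with a Hill coefficient to give V_max and K_half at each compound level. Activity was expressed as V_max/K_half relative to no-compound control.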

The target is the same in data set [10]. The data set can be described thus: Competitive inhibition of recombinant human C-terminal His6-tagged ERAP1 expressed in baculovirus infected BTA-TN-5B1-4 insect cells using varying levels of LVAFKARKF as substrate measured at 2.5 mins interval for 20 mins by ABTS reagent based horseradish peroxidase-coupled Michaelis-Menten equation analysis.
The target is the same in data set [11]. Kind of data set: Inhibition of ERAP1 in human HeLa cells stably expressing H-2 Kb infected with vaccinia virus containing ss-LEQLE-SIINFEKL epitope assessed as suppression of ss-LEQLE-SIINFEKL binding to MHC1 H-2 Kb at cell surface by measuring reduction in 25D1 staining measured after 16 to 24 hrs by flow cytometric method. Format: cell-based.
Data set [12] can be described thus: Activation of recombinant human C-terminal His6-tagged ERAP1 allele 2 mutant expressed in baculovirus infected BTA-TN-5B1-4 insect cells using L-AMC as substrate measured after 1 hr by fluorescence assay.
Data set [13] is described as follows: Activation of recombinant human C-terminal His6-tagged ERAP1 allele 3 mutant expressed in baculovirus infected BTA-TN-5B1-4 insect cells using L-AMC as substrate measured after 1 hr by fluorescence assay.
The nature of data set [14]: Activation of recombinant human C-terminal His6-tagged ERAP1 5-SNP mutant expressed in baculovirus infected BTA-TN-5B1-4 insect cells using L-AMC as substrate measured after 1 hr by fluorescence assay.

Calls of active or inactive are those of the source. The calls are words filed in the database; no cut-off is given here.

Take `O=C(O)c1ccc(Br)c(S(=O)(=O)Nc2cc(C(F)(F)F)ccc2N2CCCCC2)c1`: the IC50 in data set [1] is more than 200 µM.
For `O=C(O)c1ccc(Cl)c(S(=O)(=O)Nc2cc(C(F)(F)F)ccc2N2CCCCC2)c1`, the IC50 in data set [1] is more than 200 µM.
With `O=C(O)c1cccc(S(=O)(=O)Nc2cc(C(F)(F)F)ccc2N2CCCCC2)c1`, the IC50 in [1] was more than 200 µM.
Regarding `COc1ccc(C(=O)O)cc1S(=O)(=O)Nc1ccccc1N1CCCCC1`, in [1], the concentration for half-maximal inhibition (IC50) is more than 200 µM.
For `CC(C)C[C@H](N)CS`, the inhibition result in data set [2] was “inactive”.
Consider `COc1ccc(C(=O)O)cc1S(=O)(=O)Nc1cc(C(F)(F)F)ccc1N1CCN(C)CC1`, for which, in data set [1], the IC50 is more than 200 µM.
`COC(=O)c1ccc(OC)c(S(=O)(=O)Nc2cc(C(F)(F)F)ccc2N2CCCCC2)c1`: in data set [1], the IC50 is more than 200 µM. The inhibition entry in [3] was “Active”.
As for `N=C(NCCc1c[nH]c2ccccc12)NS(=O)(=O)c1cc(F)ccc1F`, the IC50 in [4] was determined as 9.2 µM. The Ki in data set [5] was found to be 51.7 µM. Besides, the inhibition entry in [2] was “Active”.
With `COc1ccc(C(=O)O)cc1S(=O)(=O)Nc1cc(C)ccc1N1CCCCC1`, the IC50 in [1] is more than 200 µM.
Still for that read-out and setting: to `COc1ccc(C(=O)O)cc1S(=O)(=O)Nc1cc(F)ccc1N1CCCCC1` belongs more than 200 µM.
Regarding `COc1ccc(C(=O)O)cc1S(=O)(=O)Nc1cc(C(F)(F)F)ccc1N1CCCCC1`, the “inhibition (INH)” value in [1] (mouse, 1 h) was “Not Active”. Also, the AC50 in data set [6] was found to be 4.1 µM; in data set [12], 0.88 µM; in data set [13] it was 3.1 µM; in [14], 2.7 µM. For the same compound, the Activity in data set [7] is more than 40%. The values for the IC50 in [8] and in [11] were 5.3 µM and 1 µM, respectively. Moreover, the fold change (FC) in [9] was less than 1.8. The Ki in data set [10] was determined as 3.8 µM. Also, the inhibition entry in [2] was “inactive”.
